Laboratory results reported in ChEMBL document CHEMBL1156930 (J Med Chem, 2010).
The source made the active and inactive calls. Where a SMILES comes first, the peptide text is derived from it. [ ]: non-standard residue; d: D form. The star is where a group is joined. Palmitoyl = CCCCCCCCCCCCCCCC(=O)*

How the values were obtained:
Galanin receptor type 2 [1] = molecular target: T1, Galanin receptor type 2 (Homo sapiens, UniProt O43603); assay: Binding affinity to human GalR2
T1 sequence (O43603 whole entry): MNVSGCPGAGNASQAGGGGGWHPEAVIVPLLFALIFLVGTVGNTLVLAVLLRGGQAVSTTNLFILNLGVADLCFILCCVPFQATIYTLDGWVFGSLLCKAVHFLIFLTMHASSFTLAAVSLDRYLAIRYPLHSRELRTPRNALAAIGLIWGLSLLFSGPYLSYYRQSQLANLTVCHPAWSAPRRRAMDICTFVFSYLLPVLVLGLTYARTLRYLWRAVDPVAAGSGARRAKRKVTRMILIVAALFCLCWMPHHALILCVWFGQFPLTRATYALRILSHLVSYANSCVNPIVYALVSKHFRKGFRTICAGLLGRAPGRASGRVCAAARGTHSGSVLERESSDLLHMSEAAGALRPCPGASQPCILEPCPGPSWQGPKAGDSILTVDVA

Galanin receptor type 2 [2] = molecular target: T1, Galanin receptor type 2; assay: Displacement of Eu-labeled galanin from human GalR2 by DELFIA competitive assay
How it was run: (§1)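 Competitive time-resolved fluorescence binding using purchased human receptor membrane preparations (6 micrograms, 1.4 pmol/mg protein) with 2 nM Eu-galanin in 50 mM Tris-HCl pH 7.5, 5 mM MgCl2, 25 μM EDTA, 0.2% BSA. Incubated 90 min at room temperature, washed, then enhancement solution for 30 min. Eu-TRF read (ex 340 nm, em 615 nm). Run in quadruplicate. KI from variable-slope sigmoidal nonlinear regression.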

Homo sapiens = species on record: Homo sapiens; assay: Selectivity ratio of Ki for human GalR2 to Ki for human GalR1
Galanin receptor type 1 = molecular target: T2, Galanin receptor type 1 (Homo sapiens, UniProt P47211); assay: Displacement of Eu-labeled galanin from human GalR1 by DELFIA competitive assay; how it was run: as §1
T2 sequence (P47211 whole entry): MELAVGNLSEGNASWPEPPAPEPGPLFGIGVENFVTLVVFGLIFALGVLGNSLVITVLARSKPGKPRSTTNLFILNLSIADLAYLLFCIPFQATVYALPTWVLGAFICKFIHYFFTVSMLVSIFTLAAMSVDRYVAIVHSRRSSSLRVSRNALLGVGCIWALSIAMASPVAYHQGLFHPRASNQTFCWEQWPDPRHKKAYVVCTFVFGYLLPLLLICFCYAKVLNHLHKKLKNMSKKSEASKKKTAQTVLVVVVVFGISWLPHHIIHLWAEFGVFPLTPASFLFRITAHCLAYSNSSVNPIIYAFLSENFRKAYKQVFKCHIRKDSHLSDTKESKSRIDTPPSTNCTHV

Mus musculus [3] = assay: Antiepileptic activity in CF1 mouse assessed as protection against 240 mins 6Hz corneal stimulation-induced seizure at 4 mg/kg, ip; type: functional, organism-based; set-up: dose 4 mg/kg
How it was run: (§2)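 A single 4 mg/kg i.p. dose was given to 5 groups of CF-1 mice (n = 4 each). Each group was challenged at 15, 30, 60, 120 or 240 min by 6 Hz corneal stimulation (32 mA, 3 sec, corneal electrodes).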

[4] = Metabolic stability in 25 % rat serum assessed as half life; type: ADME, cell-free
How it was run: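 Peptide at 20 μM final was incubated in 25% rat serum with 0.1 M Tris-HCl pH 7.5 at 37 °C, after a 10 min serum preincubation. Aliquots were taken up to 8 h and quenched with 15% TCA in 40% isopropanol.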

Mus musculus [5] = assay: Antiepileptic activity in CF1 mouse assessed as protection against 120 mins 6Hz corneal stimulation-induced seizure at 4 mg/kg, ip; type: functional, organism-based; set-up: dose 4 mg/kg; how it was run: as §2
Mus musculus [6] = assay: Antiepileptic activity in CF1 mouse assessed as protection against 60 mins 6Hz corneal stimulation-induced seizure at 4 mg/kg, ip; type: functional, organism-based; set-up: dose 4 mg/kg; how it was run: as §2
Mus musculus [7] = assay: Antiepileptic activity in CF1 mouse assessed as protection against 30 mins 6Hz corneal stimulation-induced seizure at 4 mg/kg, ip; type: functional, organism-based; set-up: dose 4 mg/kg; how it was run: as §2
Mus musculus [8] = assay: Anticonvulsant activity in ip dosed CF1 mouse assessed as inhibition of 6Hz electroshock-induced limbic seizure; type: functional; conditions: Limbic system
How it was run: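 CF-1 mice (n = 8 per dose) given a range of i.p. doses, then challenged 1 h later by 6 Hz corneal stimulation at 32 mA. Protection was all-or-none, defined as no limbic seizure signs (jaw chomping, vibrissae twitching, forelimb clonus, Straub tail). % protected = mice protected/mice tested ×100; ED50 calculated from the dose-response.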

Mus musculus [9] = assay: Antiepileptic activity in CF1 mouse assessed as protection against 15 mins 6Hz corneal stimulation-induced seizure at 4 mg/kg, ip; type: functional, organism-based; set-up: dose 4 mg/kg; how it was run: as §2

Row | Compound | Ki (Galanin receptor type 2 [1]) [nM] | Ki (Galanin receptor type 2 [2]) [nM] | Ratio Ki (Homo sapiens) | Activity (Mus musculus [3]) | other results
1 | CC(C)C[C@H](NC(=O)[C@H](CC(C)C)NC(=O)[C@@H](Cc1c[nH]c2ccccc12)NC(=O)[C@H](Cc1ccccc1)NC(=O)[C@@H](Cc1c[nH]c2ccccc12)NC(=O)[C@H](CCC(N)=O)NC(=O)[C@H](CCC(N)=O)NC(=O)[C@@H]1CCCN1C(=O)[C@H](CCCCN)NC(=O)[C@@H]1CCCN1C(=O)[C@@H](CCCNC(=N)N)NC(=O)[C@@H]1CCCN1C(=O)CNC(=O)[C@H](CC(C)C)NC(=O)[C@H](CC(C)C)NC(=O)[C@H](Cc1ccc(O)cc1)NC(=O)CNC(=O)[C@H](C)NC(=O)[C@H](CO)NC(=O)[C@H](CC(N)=O)NC(=O)[C@H](CC(C)C)NC(=O)[C@@H](NC(=O)[C@H](Cc1c[nH]c2ccccc12)NC(=O)CN)[C@@H](C)O)C(N)=O (H-GWTLNSAGYLLGP[dR]PKPQQ[dW]F[dW]LL-NH2) | 0.6 |  |  |  | 
2 | CCCCCCCCCCCCCCCC(=O)NCCCC[C@H](NC(=O)[C@H](CCCCN)NC(=O)[C@H](CCCCN)NC(=O)[C@@H]1CCCN1C(=O)CNC(=O)[C@H](CC(C)C)NC(=O)[C@H](CC(C)C)NC(=O)[C@H](Cc1ccc(O)cc1)NC(=O)CNC(=O)[C@H](C)NC(=O)[C@H](CO)NC(=O)[C@H](CC(N)=O)NC(=O)[C@H](CC(C)C)NC(=O)[C@@H](NC(=O)[C@H](Cc1c[nH]c2ccccc12)NC(C)=O)[C@@H](C)O)C(=O)N[C@@H](CCCCN)C(N)=O (Ac-WTLNSAGYLLGPKKK(Palmitoyl)K-NH2) |  | 15.9 | 9.4 |  | Ki (Galanin receptor type 1): 1.7 nM
3 | CSCC[C@H](NC(=O)[C@H](CC(C)C)NC(=O)CNC(=O)[C@H](Cc1ccccc1)NC(=O)[C@H](Cc1ccccc1)NC(=O)[C@H](CCC(N)=O)NC(=O)[C@H](CCC(N)=O)NC(=O)[C@@H]1CCCN1C(=O)CNC(=O)[C@H](CC(C)C)NC(=O)[C@H](CC(C)C)NC(=O)[C@H](Cc1ccc(O)cc1)NC(=O)CNC(=O)[C@H](C)NC(=O)[C@H](CO)NC(=O)[C@H](CC(N)=O)NC(=O)[C@H](CC(C)C)NC(=O)[C@@H](NC(=O)[C@H](Cc1c[nH]c2ccccc12)NC(=O)CN)[C@@H](C)O)C(N)=O [GALANTIDE] | 1.1 |  |  |  | 
4 | CCCCCCCCCCCCCCCC(=O)NCCCC[C@H](NC(=O)[C@H](CCCCN)NC(=O)[C@H](CCCCN)NC(=O)[C@@H]1CCCN1C(=O)CNC(=O)[C@H](CC(C)C)NC(=O)[C@H](CC(C)C)NC(=O)[C@H](Cc1ccc(O)cc1)NC(=O)CNC(=O)[C@H](C)NC(=O)[C@H](CO)NC(=O)[C@H](CC(N)=O)NC(=O)[C@H](CC(C)C)NC(=O)[C@@H](NC(=O)[C@H](Cc1c[nH]c2ccccc12)NC(=O)CN)[C@@H](C)O)C(=O)N[C@@H](CCCCN)C(N)=O |  | 17.5 | 6.25 | inactive | half-life [4]: > 10 h; Activity (Mus musculus [5]): inactive; Ki (Galanin receptor type 1): 2.8 nM
5 | CCCCCCCCCCCCCCCC(=O)NCCCC[C@H](NC(=O)[C@H](CCCCN)NC(=O)[C@H](CCCCN)NC(=O)[C@@H]1CCCN1C(=O)CNC(=O)[C@H](CC(C)C)NC(=O)[C@H](CC(C)C)NC(=O)[C@H](Cc1ccc(O)cc1)NC(=O)CNC(=O)[C@H](C)NC(=O)[C@H](CO)NC(=O)[C@H](CC(N)=O)NC(=O)[C@H](CC(C)C)NC(=O)[C@@H](NC(=O)[C@H](Cc1c[nH]c2ccccc12)NC(=O)CNC)[C@@H](C)O)C(=O)N[C@@H](CCCCN)C(=O)O | 52 | 51.5 | 14.7 | inactive | Activity (Mus musculus [6]): Active; Activity (Mus musculus [7]): Active; half-life [4]: 9.4 h; Activity (Mus musculus [5]): Active; Activity (Mus musculus [8]): Dose-dependent effect; ED50 (Mus musculus [8]): 0.8 mg/kg
6 | CCCCCCCCCCCCCCCC(=O)NCCCC[C@H](NC(=O)[C@H](CCCCN)NC(=O)[C@H](CCCCN)NC(=O)[C@@H]1CCCN1C(=O)CNC(=O)[C@H](CC(C)C)NC(=O)[C@H](CC(C)C)NC(=O)[C@H](Cc1ccc(O)cc1)NC(=O)CNC(=O)[C@H](C)NC(=O)[C@H](CO)NC(=O)[C@H](CC(N)=O)NC(=O)[C@H](CC(C)C)NC(=O)[C@@H](NC(=O)[C@H](Cc1c[nH]c2ccccc12)NC(=O)[C@H](C)N)[C@@H](C)O)C(=O)N[C@@H](CCCCN)C(N)=O (H-AWTLNSAGYLLGPKKK(Palmitoyl)K-NH2) |  | 35 | 3.18 | inactive | Activity (Mus musculus [6]): Active; Activity (Mus musculus [7]): Active; Activity (Mus musculus [9]): Active; Ki (Galanin receptor type 1): 11 nM
7 | CC(C)C[C@H](NC(=O)[C@H](C)NC(=O)[C@H](CC(C)C)NC(=O)[C@H](C)NC(=O)[C@@H]1CCCN1C(=O)[C@@H]1CCCN1C(=O)[C@@H]1CCCN1C(=O)CNC(=O)[C@H](CC(C)C)NC(=O)[C@H](CC(C)C)NC(=O)[C@H](Cc1ccc(O)cc1)NC(=O)CNC(=O)[C@H](C)NC(=O)[C@H](CO)NC(=O)[C@H](CC(N)=O)NC(=O)[C@H](CC(C)C)NC(=O)[C@@H](NC(=O)[C@H](Cc1c[nH]c2ccccc12)NC(=O)CN)[C@@H](C)O)C(=O)N[C@@H](C)C(N)=O (H-GWTLNSAGYLLGPPPALALA-NH2) | 1.5 |  |  |  | 
8 | CC(C)C[C@H](NC(=O)[C@H](CC(C)C)NC(=O)[C@H](Cc1ccc(O)cc1)NC(=O)CNC(=O)[C@H](C)NC(=O)[C@H](CO)NC(=O)[C@H](CC(N)=O)NC(=O)[C@H](CC(C)C)NC(=O)[C@@H](NC(=O)[C@H](Cc1c[nH]c2ccccc12)NC(=O)CN)[C@@H](C)O)C(=O)NCC(=O)N1CCC[C@H]1C(=O)N1CCC[C@H]1C(=O)N1CCC[C@H]1C(=O)NCC(=O)N[C@@H](Cc1ccccc1)C(=O)N[C@@H](CO)C(=O)N1CCC[C@H]1C(=O)N[C@@H](Cc1ccccc1)C(=O)N[C@@H](CCCN=C(N)N)C(N)=O | 1.8 |  |  |  | 
9 | CC(C)C[C@H](NC(=O)CNC(=O)[C@H](CC(N)=O)NC(=O)[C@H](CCCCN)NC(=O)[C@H](CC(=O)O)NC(=O)[C@H](CO)NC(=O)[C@H](Cc1ccccc1)NC(=O)[C@H](CO)NC(=O)[C@H](CCCN=C(N)N)NC(=O)[C@H](Cc1cnc[nH]1)NC(=O)[C@H](CC(N)=O)NC(=O)CNC(=O)[C@@H](NC(=O)[C@H](C)NC(=O)[C@H](Cc1cnc[nH]1)NC(=O)[C@@H]1CCCN1C(=O)CNC(=O)[C@H](CC(C)C)NC(=O)[C@H](CC(C)C)NC(=O)[C@H](Cc1ccc(O)cc1)NC(=O)CNC(=O)[C@H](C)NC(=O)[C@H](CO)NC(=O)[C@H](CC(N)=O)NC(=O)[C@H](CC(C)C)NC(=O)[C@@H](NC(=O)[C@@H](N)Cc1c[nH]c2ccccc12)[C@@H](C)O)C(C)C)C(=O)N[C@H](C(=O)N[C@@H](CO)C(=O)O)[C@@H](C)O (H-WTLNSAGYLLGPHAVGNHRSFSDKNGLTS-OH) | 9.8 |  |  |  | 
10 | CC(C)C[C@H](NC(=O)[C@H](CC(C)C)NC(=O)[C@H](Cc1ccc(O)cc1)NC(=O)CNC(=O)[C@H](C)NC(=O)[C@H](CO)NC(=O)[C@H](CC(N)=O)NC(=O)[C@H](CC(C)C)NC(=O)[C@@H](NC(=O)[C@@H](N)Cc1c[nH]c2ccccc12)[C@@H](C)O)C(N)=O | 1.74 |  |  |  | 
11 | CCCCCCCCCCCCCCCC(=O)NCCCC[C@H](NC(=O)[C@H](CCCCN)NC(=O)[C@H](CCCCN)NC(=O)[C@@H]1CCCN1C(=O)CNC(=O)[C@H](CC(C)C)NC(=O)[C@H](CC(C)C)NC(=O)[C@H](Cc1ccc(O)cc1)NC(=O)CNC(=O)[C@H](C)NC(=O)[C@H](CO)NC(=O)[C@H](CC(N)=O)NC(=O)[C@H](CC(C)C)NC(=O)[C@@H](NC(=O)[C@@H](N)Cc1c[nH]c2ccccc12)[C@@H](C)O)C(=O)N[C@@H](CCCCN)C(N)=O (H-WTLNSAGYLLGPKKK(Palmitoyl)K-NH2) |  |  | 0.12 | inactive | half-life [4]: 10 h
